Compounds with a hit are over-represented: about 2.8% of the library has one in this group of screens.
RBBP9 inhibitor: inhibitors of human serine hydrolase RBBP9; recombinant RBBP9, FP-Rh probe fluorescence polarization; inhibition, % at 7.94 µM; 220,000 tested, 0.2% active;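 active = inhibition above the campaign mean of all tested compounds plus 3 SD, cut at about 14% in these data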
Target sequence (O75884 whole entry, looked up): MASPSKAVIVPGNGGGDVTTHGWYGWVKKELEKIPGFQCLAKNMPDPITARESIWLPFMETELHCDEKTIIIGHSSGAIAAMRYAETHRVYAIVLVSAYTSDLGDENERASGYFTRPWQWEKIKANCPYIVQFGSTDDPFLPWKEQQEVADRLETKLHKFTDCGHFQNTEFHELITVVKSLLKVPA
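System: RBBP9 protein / Buffer or medium: Tris/NaCl buffer pH 8.0 with 0.1% Pluronic / Probe or stimulus: Serine-hydrolase probe FP-Rh, 375 nM pre-mixing / Dosing: 7.94 µM single dose, 0.794% DMSO / Times: enzyme-compound preincubation 30 min, then probe labeling 45 min, 25 °C / Technique: fluorescence polarization (mP), excitation 525 nm, emission 598 nm / Replication: singlicate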
14-3-3 Bad inh: disrupts binding of bovine 14-3-3 zeta to phospho-Bad peptide; TR-FRET 14-3-3zeta/Dy647-pBad peptide displacement, 1 h; inhibition, % at 21.7 µM; 220,000 tested, 0.71% active; P63103;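 active = inhibition above about 70%, limit read from the data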
Target sequence (P63103 whole entry, looked up): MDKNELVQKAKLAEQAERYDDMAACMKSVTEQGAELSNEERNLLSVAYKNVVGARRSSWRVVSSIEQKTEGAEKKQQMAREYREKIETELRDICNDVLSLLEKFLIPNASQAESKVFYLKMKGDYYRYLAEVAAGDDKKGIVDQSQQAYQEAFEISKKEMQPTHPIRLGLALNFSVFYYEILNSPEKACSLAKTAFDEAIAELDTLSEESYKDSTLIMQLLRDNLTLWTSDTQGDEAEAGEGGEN
eIF4E 4G PPI: eIF4E/eIF4G interaction inhibition in translation initiation; P63073+Q04637; TR-FRET eIF4E-eIF4GI(517-606) binding, 2 h; inhibition, % at 21.7 µM; 220,000 tested, 0.37% active
NCF1 inh: p47phox (human) inhibition. P14598. p47phox/p22phox peptide binding, fluorescence polarization, 2 h. inhibition, % at 24.7 µM. 220,000 tested, 0.53% active
Wee1 stabilizer: inhibitors of human Wee1 degradation | P30291 | HeLa Luc-Wee1K328M stability, luciferase luminescence; 100% = proteasome inhibitor MG132 effect | reporter increase, % at 5 µM | 220,000 tested, 1.2% active | AID 1321;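 active = activation above the mean of all tested compounds plus 3 SD, set per screening run, cut at about 8.8% in these data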;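 also: cells exposed to compound for 20 h before luminescence read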
Each line names hits and unclear results; the compound was inactive in the other large screens; [ ] = dose if it differs, or a comment.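 The calls were made as follows, unless noted: active = inhibition above about 30% (limit read from the data); inactive = the rest.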

CC1=CC2=NC(=O)CC(C)(C(=O)N(CC(=O)NC3CCCC3)c3cc(C)cc(C)c3)N2C=C1 (stereo unspecified)	eIF4E 4G PPI 35
N#CC1=C(SCC(=O)c2ccc(Br)cc2)NC2=C(C(=O)CCC2)C1c1ccco1 (stereo unspecified)	Wee1 stabilizer 11
Cc1cncn1CCc1nc2c3ccccc3nc(SCC(=O)Nc3cccc(Cl)c3)n2n1	NCF1 inh 50
CC(C)C(=O)Nc1ccc2nn(-c3ccccc3)nc2c1	none
Cc1ccc(NC(=O)CSc2nnc(CNC(=O)c3cccs3)o2)cc1	none
Cc1ccc(-c2nc(C#N)c(N3CCCCC3)o2)cc1	Wee1 stabilizer 9.7
O=C(O)c1cc([N+](=O)[O-])c(NCc2cccnc2)c([N+](=O)[O-])c1	none
CCc1cc(=O)oc2cc3occ(-c4ccc(OC)c(F)c4)c3cc12	14-3-3 Bad inh 94, NCF1 inh 47
C/C(=N\NC(=O)c1cccnc1)c1ccc(OC2OCCOC2Oc2ccc(/C(C)=N/NC(=O)c3cccnc3)cc2)cc1 (stereo unspecified)	14-3-3 Bad inh 87
CCN(CC)C(=O)/C(=C\c1cccc([N+](=O)[O-])c1)NC(=O)c1ccco1	none
CCOC(=O)c1cccc(NC(=S)NCc2ccc(C)cc2)c1	none
CCCCNC(=O)Cn1cnc2sc(C)c(S(=O)(=O)N3CCN(c4ncccn4)CC3)c2c1=O	none
Cc1ccc(-c2nn(-c3ccccc3)cc2C(N)=O)o1	none
O=C(Nc1ccc(OC(F)(F)F)cc1)C1CCCN(S(=O)(=O)c2cccnc2)C1 (stereo unspecified)	14-3-3 Bad inh 82
CC(C)CC(=O)NC(=S)Nc1ccc(N2CCCC2)c(Cl)c1	Wee1 stabilizer 10
CCOc1ccc(-n2c(C)nc3cc(C(=O)NCc4ccco4)ccc32)cc1	Wee1 stabilizer 9.5
Cc1sc2ncnc(NCC(c3ccco3)N(C)C)c2c1C (stereo unspecified)	14-3-3 Bad inh 82
Cc1cc(N2CCCCC2)nc(NCc2ccccc2)n1	eIF4E 4G PPI 67
Cc1cc(CN(C)Cc2c(C(=O)N3CCCCCCC3)nc3ccc(Cl)cn23)n[nH]1	Wee1 stabilizer 9.3
CCN=C1NN=C(c2cc(C)n(CCc3ccccc3)c2C)CS1	14-3-3 Bad inh 92
Cc1cc(C(=O)N/N=C/c2ccc(-c3cccc(Cl)c3Cl)o2)n[nH]1	none
CCOc1ccc(N=CC2=C(O)CC(c3ccco3)CC2=O)cc1 (stereo unspecified)	none
CCOC(=O)c1c(CN2CCOCC2)oc2ccc(OC)cc12	14-3-3 Bad inh 79
COC(=O)N/N=C/c1cc(N=Nc2ccccc2Cl)ccc1O	none
O=C(Cn1c(=O)oc2ccccc21)Nc1n[nH]c(=S)s1	none
C=CCn1c(C)cc(C2=NNC(=NCc3ccccc3)SC2)c1C	none
O=C(Nc1ccc2c(c1)OCO2)c1cncc(Br)c1	Wee1 stabilizer 21
COc1ccc(-c2csc(C)n2)cc1OC	none
CCOc1ccc(CONS(=O)(=O)c2ccc(NC(C)=O)cc2)cc1Cl	none
CCOC(=O)N1CCN(Cc2ccc(F)cc2F)CC1	14-3-3 Bad inh 91
Cc1ccn(C(=O)c2ccc(NC(=O)C3CC3)cc2)n1	none
CC(C)OC(=O)CSc1nnc(-c2ccc(Cl)cc2)n1N	none
Cc1cccc(Oc2coc3cc(OC(=O)c4cccs4)ccc3c2=O)c1	Wee1 stabilizer 11
Fc1ccc(-c2n[nH]c(=S)n2-c2ccc3c(c2)OCCO3)cc1	Wee1 stabilizer 9.1
CCCCNC(=O)c1cc2c(=O)n3cccc(C)c3nc2n(Cc2ccccc2)c1=N	14-3-3 Bad inh 75
CC(C)(C)OC(=O)N1CCC[C@H]1C(=O)NCc1ccc(Cl)cc1Cl	Wee1 stabilizer 10
CC(C(=O)Nc1ccccc1-c1ccccc1)N1CCN(Cc2ccccc2)CC1 (stereo unspecified)	none
CC(C)(C)Nc1c(-c2ccc(O)cc2)nc2ccc(Cl)cn12	none
C1=CC2CC1CC2CN1CCN(c2ccccc2)CC1 (stereo unspecified)	14-3-3 Bad inh 75
COc1ccc(CNC(=O)Nc2ccc(C)cc2)cc1	none
COCCCNc1nc2c(-c3cccc(C)c3)nnn2c2ccccc12	Wee1 stabilizer 49
CN(C)NC(=S)NC1CC2CCC1C2 (stereo unspecified)	eIF4E 4G PPI 90
O=C1N=C(N2CCOCC2)S/C1=C\c1ccccc1OS(=O)(=O)c1ccccc1	none
COc1cccc2cc(C(C)N(CCCN3CCOCC3)C(=S)Nc3cccc(C)c3C)oc12 (stereo unspecified)	none
COc1ccccc1OCCC(=O)OCC(=O)c1[nH]c(C)c(C(C)=O)c1C	none
N#Cc1cc(S(=O)(=O)c2ccc(Cl)cc2)c(N)[nH]c1=O	Wee1 stabilizer 11
CN(C)c1ccc(NC(=S)N2CCN(c3ncc(C(F)(F)F)cc3Cl)CC2)cc1	none
Cn1c(SCC(=O)NCc2ccc3c(c2)OCO3)nnc1-c1cccs1	none
COCCNC(=O)c1ccccc1NC(=O)Cc1ccccc1[N+](=O)[O-]	none
CS(=O)(=O)c1cnc(-c2ccccc2)nc1-c1ccc(Cl)c(Cl)c1	14-3-3 Bad inh 73
Cc1cccc(NC(=S)NC(=O)CCc2ccccc2)c1	14-3-3 Bad inh 77
CC(C)(C)c1ccc(C(=O)N2CCCN(C(=O)c3ccc(C(C)(C)C)cc3)CC2)cc1	none
O=[N+]([O-])c1ccc(C(=Nc2cccc3ccccc23)N2CCOCC2)cc1	14-3-3 Bad inh 97[fluorescence artefact?]
O=C(C1CCN(Cc2cc(Cl)ccc2O)CC1)N1CCN(Cc2ccccc2)CC1	eIF4E 4G PPI 82
CCOC(=O)c1[nH]c(C=O)c(C(=O)OCC)c1C	none
CCN(Cc1ccncc1)C(=O)c1ccccc1NS(=O)(=O)c1ccc(Br)cc1	none
CC1C/C(=N/Nc2nc3ccccc3[nH]2)CC(C)(C)C1 (stereo unspecified)	Wee1 stabilizer 10
CCc1nnc(NS(=O)(=O)c2ccc(NC(=S)NC(=O)/C=C/c3ccccc3)cc2)s1	none
CCO/N=C(\C)c1c(O)c2ccccc2n(C)c1=O	none
Cc1cccn2c(=O)c3cc(C(N)=S)c(=N)n(CCCOC(C)C)c3nc12	Wee1 stabilizer 15
O=C1c2cccc3cc([N+](=O)[O-])cc(c23)C(=O)N1CCN1CCCC1	none
COc1ccccc1NS(=O)(=O)c1cccc(NC(=O)NCCCl)c1	Wee1 stabilizer 11
CN1CCN(c2ccc(NC(=O)CSc3ccccc3)cc2F)CC1	Wee1 stabilizer 9.8
CCOC(=O)Nc1ccc(C(=O)Oc2ccccc2)c(O)c1	Wee1 stabilizer 10
CN1CCN(CCOc2ccc(Cl)c(Cl)c2)CC1	none
COC(=O)CCCC1=CC2=C(c3ccccc3)C(=O)C(C)(OC(=O)C3CCCC3)C(=O)C2=CN1CCc1c[nH]c2ccccc12 (stereo unspecified)	none (no result: RBBP9 inhibitor, Wee1 stabilizer)
O=C(Nc1ccc2c(c1)OCCO2)c1cncc(Br)c1	none
COc1ccc2cc3c(N)nn(C(=O)c4cccc(F)c4)c3nc2c1	eIF4E 4G PPI 75
COc1ccc(C(=O)N/N=C/C2CC=CCC2)cc1OC (stereo unspecified)	none
Cc1cccc(C)c1OCCOC(=O)c1n[nH]c2ccccc12	14-3-3 Bad inh 89
OCCNCCOCCOc1ccccc1-c1ccccc1	none
